Values after ≈ are worked out from the molar mass of the structure shown.

Common to all, as to format: functional
Test [1] concerns Staphylococcus aureus. As to the kind of experiment: Antimicrobial activity against hospital methicillin-resistant Staphylococcus aureus 81/05 after 18 hrs by twofold serial microdilution method. To be noted: 81/05, 18 h. The method, boiled down:
(§1)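 Twofold serial microdilution in Mueller-Hinton broth. Compound stock was made in DMSO and diluted in sterile water. Tested range was 0.125–512 µg/mL. Final inoculum was 10^5 CFU/mL. Plates were incubated 18 h at 35 °C. MIC is the lowest concentration preventing visible growth.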

The subject of test [2] is Staphylococcus epidermidis. Kind of test: Antimicrobial activity against Staphylococcus epidermidis ATCC 12228 at 400 ug after 18 hrs by disc-diffusion method. The note with it: ATCC 12228, 18 h, read-out: IZ. The method, boiled down:
(§2)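 Disc diffusion on Mueller-Hinton II agar per CLSI; 9 mm paper discs loaded with 400 µg compound from DMSO solution, dried, placed on agar; growth inhibition zone diameter read after 18 h at 35°C.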
(In general: Agar diffusion results depend on both activity and mobility in agar.)

For test [3], the system named is Staphylococcus aureus. As to the kind of experiment: Antimicrobial activity against hospital methicillin-resistant Staphylococcus aureus 522/11 after 18 hrs by twofold serial microdilution method. The note with it: 522/11, 18 h. In outline: as §1
For orientation: Broth dilution looks for growth in wells or tubes with falling amounts of substance.

The test system of a further test is Enterococcus faecalis. Kind of test: Antimicrobial activity against Enterococcus faecalis ATCC 29212 at 400 ug after 18 hrs by disc-diffusion method. To be noted: ATCC 29212, 18 h, read-out: IZ. The method, boiled down: as §2
The subject of a further test is Enterococcus hirae. As to the kind of experiment: Antimicrobial activity against Enterococcus hirae ATCC 10541 at 400 ug after 18 hrs by disc-diffusion method. The note with it: ATCC 10541, 18 h, read-out: IZ. The method, boiled down: as §2
The subject of test [4] is Staphylococcus aureus. As to the kind of experiment: Antimicrobial activity against hospital methicillin-resistant Staphylococcus aureus 57/05 after 18 hrs by twofold serial microdilution method. To be noted: 57/05, 18 h. In outline:
as §1

Test [5] concerns Staphylococcus epidermidis. As to the kind of experiment: Antimicrobial activity against hospital methicillin-resistant Staphylococcus epidermidis 76/04 after 18 hrs by twofold serial microdilution method. The note with it: 76/04, 18 h. The method, boiled down:
as §1

Test [6] relates to Staphylococcus aureus. As to the kind of experiment: Antimicrobial activity against Staphylococcus aureus NCTC 4163 at 400 ug after 18 hrs by disc-diffusion method. To be noted: NCTC 4163, 18 h, read-out: IZ. The method, boiled down:
as §2

Test [7] concerns Staphylococcus aureus. As to the kind of experiment: Antimicrobial activity against Staphylococcus aureus ATCC 25923 after 18 hrs by twofold serial microdilution method. The note with it: ATCC 25923, 18 h.
Test [8] relates to Staphylococcus aureus. As to the kind of experiment: Antimicrobial activity against Staphylococcus aureus ATCC 6538 after 18 hrs by twofold serial microdilution method. To be noted: ATCC 6538, 18 h.
The test system of test [9] is Staphylococcus epidermidis. As to the kind of experiment: Antimicrobial activity against hospital methicillin-resistant Staphylococcus epidermidis 16/04 after 18 hrs by twofold serial microdilution method. To be noted: 16/04, 18 h. The method, boiled down:
as §1

In test [10] the test system is Staphylococcus aureus. As to the kind of experiment: Antimicrobial activity against hospital methicillin-resistant Staphylococcus aureus 79/05 after 18 hrs by twofold serial microdilution method. To be noted: 79/05, 18 h. In outline: as §1
The test system of test [11] is Staphylococcus epidermidis. Kind of test: Antimicrobial activity against Staphylococcus epidermidis ATCC 35984 at 400 ug after 18 hrs by disc-diffusion method. The note with it: ATCC 35984, 18 h, read-out: IZ. In outline: as §2
The test system of test [12] is Staphylococcus aureus. As to the kind of experiment: Antimicrobial activity against Staphylococcus aureus ATCC 25923 at 400 ug after 18 hrs by disc-diffusion method. To be noted: ATCC 25923, 18 h, read-out: IZ. The method, boiled down: as §2

With `O=C(O)c1cn(C2CC2)c2cc(N3CCNCC3)c(F)cc2c1=O` [CIPROFLOXACIN], the minimum inhibitory concentration (MIC) in the test on Staphylococcus aureus [1] was determined as 8 µg/mL (≈ 24.1 µM); against Staphylococcus aureus [3] it was 128 µg/mL (≈ 386 µM); in the test on Staphylococcus aureus [4] it was 128 µg/mL (≈ 386 µM); in [5], 0.125 µg/mL (≈ 0.377 µM); against Staphylococcus aureus [7], 0.5 µg/mL (≈ 1.51 µM); in the test with Staphylococcus aureus [8] it was 0.25 µg/mL (≈ 0.754 µM). Also, the MIC was 32 µg/mL (≈ 96.6 µM) in test [9] and 64 µg/mL (≈ 193 µM) in the test on Staphylococcus aureus [10]. Moreover, the zone of inhibition at 400 µg/disc stood at 30 mm in test [2]; 15 mm in the test with Enterococcus faecalis; 18 mm in the test with Enterococcus hirae; 26 mm with Staphylococcus aureus [6]; 32 mm in test [11]; 26 mm with Staphylococcus aureus [12].

What is called MIC is the least concentration at which growth counts as inhibited. Read a low MIC as inhibition by little substance.
